Results from ChEMBL document CHEMBL4765236, “Insights into the Antimicrobial Activity and Cytotoxicity of Engineered α-Helical Peptide Amphiphiles” (J Med Chem, 2016).
Calls of active or inactive are those of the source. The rule behind the calls is not given here.

What was measured:
Escherichia coli [1] = assay: Antibacterial activity against Escherichia coli O157:H7 CICC 21530 assessed as bacterial growth inhibition incubated for 18 to 24 hrs by microtiter broth dilution method; type: functional; settings: time 18-24 hrs
How it was run: (§1)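 Log-phase bacteria grown at 37 °C in MHB, diluted to 10^5 CFU/mL, mixed 1:1 with serial peptide dilutions (peptide diluted in 0.01% acetic acid, 0.2% BSA); 37 °C for 18-24 h. MIC read by OD492 as lowest concentration giving no growth; mean of 3-5 independent experiments.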

Escherichia coli [2] = assay: Antibacterial activity against Escherichia coli ATCC 25922 assessed as bacterial growth inhibition incubated for 18 to 24 hrs by microtiter broth dilution method; type: functional; settings: time 18-24 hrs
How it was run: (§2)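 Log-phase cells (grown overnight at 37 °C, subcultured in MHB) diluted to 10^5 CFU/mL in MHB and mixed 1:1 with serial peptide dilutions prepared in 0.01% acetic acid/0.2% BSA. Incubated 37 °C for 18-24 h. MIC is the lowest concentration giving no growth by OD492. Reported as the average of 3-5 independent experiments.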

Salmonella paratyphi = assay: Antibacterial activity against Salmonella paratyphi A CICC 20501 assessed as bacterial growth inhibition incubated for 18 to 24 hrs by microtiter broth dilution method; type: functional, Salmonella enterica subsp. enterica serovar Paratyphi A; settings: Salmonella enterica, time 18-24 hrs; how it was run: as §1
Shigella flexneri = assay: Antibacterial activity against Shigella flexneri CMCC 51571 assessed as bacterial growth inhibition incubated for 18 to 24 hrs by microtiter broth dilution method; type: functional; settings: time 18-24 hrs; how it was run: as §2
Salmonella typhimurium = assay: Antibacterial activity against Salmonella typhimurium CMCC 51005 assessed as bacterial growth inhibition incubated for 18 to 24 hrs by microtiter broth dilution method; type: functional, Salmonella enterica subsp. enterica serovar Typhimurium; settings: Salmonella enterica, time 18-24 hrs; how it was run: as §2
Salmonella enteritidis = assay: Antibacterial activity against Salmonella enteritidis CICC 21527 assessed as bacterial growth inhibition incubated for 18 to 24 hrs by microtiter broth dilution method; type: functional, Salmonella enterica subsp. enterica serovar Enteritidis; settings: Salmonella enterica, time 18-24 hrs; how it was run: as §2
Vibrio parahaemolyticus = assay: Antibacterial activity against Vibrio parahaemolyticus CICC 21617 assessed as bacterial growth inhibition incubated for 18 to 24 hrs by broth dilution method; type: functional; settings: time 18-24 hrs; how it was run: as §2
Staphylococcus aureus [3] = assay: Antibacterial activity against Staphylococcus aureus ATCC 29213 assessed as bacterial growth inhibition incubated for 18 to 24 hrs by microtiter broth dilution method; type: functional; settings: time 18-24 hrs; how it was run: as §2
Listeria monocytogenes = assay: Antibacterial activity against Listeria monocytogenes CICC 21662 assessed as bacterial growth inhibition incubated for 18 to 24 hrs by microtiter broth dilution method; type: functional; settings: time 18-24 hrs; how it was run: as §2
Bacillus cereus = assay: Antibacterial activity against Bacillus cereus CMCC 63301 assessed as bacterial growth inhibition incubated for 18 to 24 hrs by microtiter broth dilution method; type: functional; settings: time 18-24 hrs; how it was run: as §2
Micrococcus luteus = assay: Antibacterial activity against Micrococcus luteus CMCC 28001 assessed as bacterial growth inhibition incubated for 18 to 24 hrs by microtiter broth dilution method; type: functional; settings: time 18-24 hrs; how it was run: as §2
Bacillus pumilus = assay: Antibacterial activity against Bacillus pumilus CMCC 63202 assessed as bacterial growth inhibition incubated for 18 to 24 hrs by microtiter broth dilution method; type: functional; settings: time 18-24 hrs; how it was run: as §2
Staphylococcus aureus [4] = assay: Antibacterial activity against methicillin resistant Staphylococcus aureus ATCC 43300 assessed as bacterial growth inhibition incubated for 18 to 24 hrs by microtiter broth dilution method; type: functional; settings: time 18-24 hrs; how it was run: as §1
Candida albicans = assay: Antifungal activity against Candida albicans ATCC 10231 assessed as fungal growth inhibition incubated for 18 to 24 hrs by microtiter broth dilution method; type: functional; settings: time 18-24 hrs; how it was run: as §2
Erythrocyte = assay: Hemolytic activity against human red blood cells assessed as concentration required to cause 10% hemoglobin release measured after 1 hr by microplate reader analysis; type: ADME, cell-based
How it was run: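 Fresh heparinized human RBCs washed three times in 10 mM PBS pH 7.4 and resuspended to about 1% (v/v) (5.4 × 10^8 cells/mL). Mixed 1:1 with peptide in PBS for 1 h at 37 °C, then centrifuged. Supernatant hemoglobin read at A540. PBS set as 0% and 0.1% Triton X-100 as 100% hemolysis. MHC is the concentration causing 10% hemolysis.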

[5] = Therapeutic index, ratio of MHC10 for human RBC to geometric mean of peptide MIC for Staphylococcus aureus ATCC 29213; type: toxicity; settings: human red blood cells (RBC), pooled result: one value given for 9 cell lines, strains, targets or settings, read-out: TI
How it was run: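 Therapeutic index = MHC (peptide concentration giving 10% hemolysis of human RBCs, 1 h, 37 °C, A540) divided by geometric mean of MICs from broth microdilution (10^5 CFU/mL in MHB, 37 °C, 18-24 h, OD492).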

Escherichia coli [6] = assay: Antibacterial activity against Escherichia coli O157:H7 CICC 21530 assessed as bacterial growth inhibition incubated for 18 to 24 hrs in presence of 150 mM NaCl by microtiter broth dilution method (reference value: 0.85 to > 71.5 uM); type: functional; settings: time 18-24 hrs
Escherichia coli [7] = assay: Antibacterial activity against Escherichia coli O157:H7 CICC 21530 assessed as bacterial growth inhibition incubated for 18 to 24 hrs in presence of 4.5 mM KCl by microtiter broth dilution method (reference value: 0.85 to > 71.5 uM); type: functional; settings: time 18-24 hrs
Escherichia coli [8] = assay: Antibacterial activity against Escherichia coli O157:H7 CICC 21530 assessed as bacterial growth inhibition incubated for 18 to 24 hrs in presence of 6 mM NH4Cl by microtiter broth dilution method (reference value: 0.85 to > 71.5 uM); type: functional; settings: time 18-24 hrs
Escherichia coli [9] = assay: Antibacterial activity against Escherichia coli O157:H7 CICC 21530 assessed as bacterial growth inhibition incubated for 18 to 24 hrs in presence of 4 mM FeCl3 by microtiter broth dilution method (reference value: 0.85 to > 71.5 uM); type: functional; settings: time 18-24 hrs
RAW264.7 = assay: Antiinflammatory activity against mouse RAW264.7 cells assessed as inhibition of LPS-induced TNF-alpha production at 0.5 to 64 uM measured after 24 hrs by […] ELISA; type: functional, cell-based; settings: dose 0.5-64 µM
How it was run: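 RAW264.7 cells plated at 1-2 × 10^5 cells/mL and stimulated with 500 ng/mL LPS with or without peptide (0.5-64 µM) for 24 h at 37 °C. Controls were untreated cells and LPS alone. TNF-α in the supernatant measured by ELISA. NO measured by Griess reagent (1% sulfanilamide, 0.1% naphthylethylenediamine, 5% phosphoric acid).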

HepG2 = assay: Cytotoxicity against human HepG2 cells assessed as reduction in cell viability incubated for 24 hrs by MTT assay; type: functional, cell-based
How it was run: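 HepG2 survival measured by MTT assay over a peptide range of 0.25-64 µM.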

Staphylococcus aureus [10] = assay: Antibacterial activity against Staphylococcus aureus ATCC 29213 assessed as bacterial growth inhibition incubated for 18 to 24 hrs in presence of 4.5 mM KCl by microtiter broth dilution method (reference value: 0.43 to > 71.5 uM); type: functional; settings: time 18-24 hrs
Staphylococcus aureus [11] = assay: Antibacterial activity against Staphylococcus aureus ATCC 29213 assessed as bacterial growth inhibition incubated for 18 to 24 hrs in presence of 1 mM MgCl2 by microtiter broth dilution method (reference value: 0.43 to > 71.5 uM); type: functional; settings: time 18-24 hrs
Staphylococcus aureus [12] = assay: Antibacterial activity against Staphylococcus aureus ATCC 29213 assessed as bacterial growth inhibition incubated for 18 to 24 hrs in presence of […] by microtiter broth dilution method (reference value: 0.43 to > 71.5 uM); type: functional; settings: time 18-24 hrs
Escherichia coli [13] = assay: Bactericidal activity against Escherichia coli O157:H7 CICC 21530 assessed as bacterial killing at 1 times MIC by time kill assay; type: functional, organism-based; settings: time 1085.0 min, TDE = time-dependent effect

| Substance | MIC (Escherichia coli [1]) | MIC (Escherichia coli [2]) | MIC (Salmonella paratyphi) | MIC (Shigella flexneri) | MIC (Salmonella typhimurium) | MIC (Salmonella enteritidis) | MIC (Vibrio parahaemolyticus) | MIC (Staphylococcus aureus [3]) | MIC (Listeria monocytogenes) | MIC (Bacillus cereus) | MIC (Micrococcus luteus) | MIC (Bacillus pumilus) | MIC (Staphylococcus aureus [4]) | MIC (Candida albicans) | MHC10 (Erythrocyte) | selectivity ratio [5] | MIC (Escherichia coli [6]) | MIC (Escherichia coli [7]) | MIC (Escherichia coli [8]) | MIC (Escherichia coli [9]) | also measured |
| --- | --- | --- | --- | --- | --- | --- | --- | --- | --- | --- | --- | --- | --- | --- | --- | --- | --- | --- | --- | --- | --- |
| H-WGRAFSAGVHRLARGGRG-NH2 | 16.8 µM | > 67 µM | 33.5 µM | > 67 µM | > 67 µM | > 67 µM | > 67 µM | > 67 µM | 33.5 µM | > 67 µM | > 67 µM | > 67 µM | > 67 µM | > 67 µM | > 67.01 µM | 1.26 | > 67 µM | 4.19 µM | 8.35 µM | > 67 µM | Activity (RAW264.7): Active; Activity (HepG2): Dose-dependent effect; MIC (Staphylococcus aureus [10]): > 67 µM; MIC (Staphylococcus aureus [11]): > 67 µM; MIC (Staphylococcus aureus [12]): > 67 µM; Activity (Escherichia coli [13]): Tde |
| H-WGRAFSRGVRRLARGGRG-NH2 | 7.94 µM | 31.8 µM | 15.9 µM | 15.9 µM | > 63.5 µM | > 63.5 µM | > 63.5 µM | 31.8 µM | 15.9 µM | > 63.5 µM | > 63.5 µM | > 63.5 µM | > 63.5 µM | > 63.5 µM | > 63.54 µM | 2.16 | 15.9 µM | 3.97 µM | 7.94 µM | > 63.5 µM | Activity (RAW264.7): Active; Activity (HepG2): Dose-dependent effect; MIC (Staphylococcus aureus [10]): > 63.5 µM; MIC (Staphylococcus aureus [11]): > 63.5 µM; MIC (Staphylococcus aureus [12]): > 63.5 µM; Activity (Escherichia coli [13]): Tde |
